Laboratory results: ChEMBL document CHEMBL3352185, “Design, synthesis, and antibacterial properties of dual-ligand inhibitors of acetyl-CoA carboxylase” (2014)
≈ marks a conversion by molar mass, not a printed value. Calls of active or inactive are those of the source. No cut-off for these calls is given here.

Key:
[1] = system: Staphylococcus epidermidis; assay: Antibacterial activity against wild type Staphylococcus epidermidis ATCC 35984 after 18 to 24 hrs by two-fold broth microdilution method; assay type: functional
Method in brief: (§1)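 MICs were determined by CLSI broth microdilution in cation-adjusted Mueller Hinton (MHII) broth. Organisms were first streaked on agar and grown overnight at 35 °C. Compounds were dissolved in 100% DMSO and tested as 2-fold serial dilutions. A standardized inoculum was incubated with compound for 18−24 h at 35 °C. The norA strain is an otherwise isogenic S. aureus carrying a gain-of-function NorA mutation.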

Enterococcus faecalis = assay: Antibacterial activity against wild type Enterococcus faecalis ATCC 29212 after 18 to 24 hrs by two-fold broth microdilution method; assay type: functional; method in brief: as §1
Pseudomonas aeruginosa [2] = assay: Antibacterial activity against wild type Pseudomonas aeruginosa PAO1 after 18 to 24 hrs by two-fold broth microdilution method; assay type: functional
Method in brief: (§2)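 CLSI broth microdilution in cation-adjusted Mueller Hinton (MHII) broth. Strains streaked on agar and grown overnight at 35 °C. […] Value is the MIC.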

Escherichia coli [3] = assay: Antibacterial activity against wild type Escherichia coli D21 after 18 to 24 hrs by two-fold broth microdilution method; assay type: functional; method in brief: as §2
Escherichia coli [4] = assay: Antibacterial activity against Escherichia coli D21 IpxC101 deletion mutant after 18 to 24 hrs by two-fold broth microdilution method; assay type: functional; method in brief: as §2
Escherichia coli [5] = assay: Antibacterial activity against Escherichia coli D21 tolC deletion mutant after 18 to 24 hrs by two-fold broth microdilution method; assay type: functional; method in brief: as §2
Escherichia coli [6] = assay: Antibacterial activity against Escherichia coli D21 IpxC101/tolC deletion mutant after 18 to 24 hrs by two-fold broth microdilution method; assay type: functional; method in brief: as §2
Pseudomonas aeruginosa [7] = assay: Antibacterial activity against Pseudomonas aeruginosa PAO1 mexAB/mexCD/mexXY/mexHI/opmH deletion mutant after 18 to 24 hrs by two-fold broth microdilution method
Staphylococcus aureus [8] = assay: microbe, parasite or virus in culture; details: ATCC 29213
Staphylococcus aureus [9] = assay: microbe, parasite or virus in culture; details: ATCC 29213; remark: listed apart in the source
Escherichia coli [10] = assay: Antibacterial activity against moiramide-resistant Escherichia coli D21 tolC deletion mutant after 18 to 24 hrs by two-fold broth microdilution method; assay type: functional; method in brief: as §2
Staphylococcus aureus [11] = assay: Antibacterial activity against moiramide-resistant Staphylococcus aureus ATCC 29213 after 18 to 24 hrs by two-fold broth microdilution method; assay type: functional; method in brief: as §2
Escherichia coli [12] = assay: Ratio of MPC for Escherichia coli D21 tolC deletion mutant to MIC for Escherichia coli D21 tolC deletion mutant; assay type: functional
Method in brief: (§3)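 Single-step selection on MHII agar: compound added to molten agar cooled to 55 °C, at 2-fold increasing concentrations. Overnight MHII broth culture of E. coli tolC concentrated by centrifugation; 4 × 10^9 CFU plated per plate, CFU counted by serial dilution. Plates monitored for resistant colonies. MPC is the lowest consecutive concentration fully suppressing resistant mutants. Ratio is MPC to broth microdilution MIC.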

Escherichia coli [13] = assay: Antibacterial activity against Escherichia coli D21 tolC deletion mutant assessed as mutant prevention concentration after 18 to 24 hrs by two-fold broth microdilution method; assay type: functional; method in brief: as §3
Escherichia coli [14] = assay: Non competitive inhibition of Escherichia coli acetyl-CoA carboxylase using acetyl-CoA as substrate in presence of ATP
Escherichia coli [15] = assay: Competitive inhibition of Escherichia coli acetyl-CoA carboxylase using acetyl-CoA as substrate in presence of ATP
Method in brief: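 ACC holoenzyme activity was measured with a pyruvate kinase/lactate dehydrogenase coupled assay. Mix: 0.5 mM phosphoenolpyruvate, 0.2 mM NADH, 20 mM MgCl2, 15 mM bicarbonate, 100 mM HEPES pH 8.0. ATP was fixed at 5 μM, acetyl-CoA was varied from 50 to 1000 μM, and inhibitor was used at fixed increasing concentrations. Initial velocities were fitted to a competitive equation to give Kis.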

Escherichia coli [16] = assay: Competitive inhibition of Escherichia coli biotin carboxylase
Escherichia coli [17] = assay: Selectivity ratio of MIC for moiramide-resistant Escherichia coli D21 tolC deletion mutant to MIC for Escherichia coli D21 tolC deletion mutant; assay type: functional
Staphylococcus aureus [18] = assay: Selectivity ratio of MIC for moiramide-resistant Staphylococcus aureus ATCC 29213 to MIC for Staphylococcus aureus ATCC 29213; assay type: functional
Escherichia coli [19] = assay: Inhibition of Escherichia coli acetyl-CoA carboxylase
Method in brief: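 Purified ACC complex was assayed by PK/LDH-coupled NADH oxidation in 100 mM HEPES pH 8.0, with 20 mM MgCl2 and 15 mM bicarbonate. One series varied ATP (0.8–56 μM) at 0.2 mM acetyl-CoA; the other varied acetyl-CoA (50–1000 μM) at 5 μM ATP. Each series was run at fixed increasing inhibitor levels. Kis and Kii came from fits to competitive or noncompetitive rate equations.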

Escherichia coli [20] = assay: Antibacterial activity against Escherichia coli JM109 at 1 to 100 uM after 4 hrs by UV-Vis spectrophotometry; assay type: functional, organism-based
Method in brief: (§4)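 E. coli JM109 was grown overnight in LB at 37 °C, then diluted into fresh LB tubes. Tubes received compound from a DMSO stock at final 1, 10, 50 or 100 μM, with or without polymyxin B nonapeptide at final 0.5, 1, 5 or 10 μg/mL. Tubes were incubated 4 h at 37 °C and growth was read as absorbance at 600 nm.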

Escherichia coli [21] = assay: Antibacterial activity against Escherichia coli JM109 at 1 to 100 uM after 4 hrs by UV-Vis spectrophotometry in presence of PBMN; assay type: functional, organism-based; method in brief: as §4

Row | Compound | MIC [1] | MIC (Enterococcus faecalis) | MIC (Pseudomonas aeruginosa [2]) | MIC (Escherichia coli [3]) | MIC (Escherichia coli [4]) | MIC (Escherichia coli [6]) | MIC (Pseudomonas aeruginosa [7]) | MIC (Escherichia coli [5]; Escherichia coli, D21) | MIC (Staphylococcus aureus [8]) | MIC (Staphylococcus aureus [9]) | MIC (Escherichia coli [10]) | MIC (Staphylococcus aureus [11]) | Ratio (Escherichia coli [12]) | Activity (Escherichia coli [13]) | Kii (Escherichia coli [14]) | Kis (Escherichia coli [14]) | Kis (Escherichia coli [15]) | further results
1 | GENTAMICIN | 8 µg/mL | 8 µg/mL | 2 µg/mL | 0.1 µg/mL | 0.12 µg/mL | < 0.03 µg/mL | – | – | – | – | – | – | – | – | – | – | – | MIC (Escherichia coli [5]): 0.24 µg/mL
2 | O=C(N[C@H](CO)[C@H](O)c1ccc([N+](=O)[O-])cc1)C(Cl)Cl [CHLORAMPHENICOL] | 8 µg/mL (≈ 24.8 µM) | 8 µg/mL (≈ 24.8 µM) | > 64 µg/mL | 8 µg/mL (≈ 24.8 µM) | 4 µg/mL (≈ 12.4 µM) | 1 µg/mL (≈ 3.09 µM) | 2 µg/mL (≈ 6.19 µM) | 1 µg/mL (≈ 3.09 µM) | 8 µg/mL (≈ 24.8 µM) | 8 µg/mL (≈ 24.8 µM) | – | – | – | – | – | – | – | –
3 | NC[C@H]1O[C@H](O[C@H]2[C@H](O)[C@@H](O[C@H]3O[C@H](CO)[C@@H](O)[C@H](N)[C@H]3O)[C@H](N)C[C@@H]2N)[C@H](O)[C@@H](O)[C@@H]1O [KANAMYCIN] | > 128 µg/mL | 31 µg/mL (≈ 64 µM) | 128 µg/mL (≈ 264 µM) | 2 µg/mL (≈ 4.13 µM) | 1 µg/mL (≈ 2.06 µM) | 0.5 µg/mL (≈ 1.03 µM) | 64 µg/mL (≈ 132 µM) | 2 µg/mL (≈ 4.13 µM) | 4 µg/mL (≈ 8.26 µM) | 4 µg/mL (≈ 8.26 µM) | 0.5 µg/mL (≈ 1.03 µM) | 2 µg/mL (≈ 4.13 µM) | – | – | – | – | – | –
4 | CC(C)[C@H](NC(=O)C[C@H](NC(=O)CCCCCCCOc1ccc(CN(Cc2ccccc2)C(=O)c2cnc(N)o2)cc1)c1ccccc1)C(=O)[C@@H]1C(=O)NC(=O)[C@H]1C | 1 µg/mL (≈ 1.24 µM) | 4 µg/mL (≈ 4.96 µM) | > 64 µg/mL | > 64 µg/mL | – | 4 µg/mL (≈ 4.96 µM) | – | 8 µg/mL (≈ 9.91 µM) | 4 µg/mL (≈ 4.96 µM) | 4 µg/mL (≈ 4.96 µM) | 16 µg/mL (≈ 19.8 µM) | > 64 µg/mL | 8 | 64 mg/L | 9.6 nM | 16.9 nM | 5.5 nM | –
5 | Nc1ncc(C(=O)N(Cc2ccccc2)Cc2ccccc2)o1 | > 64 µg/mL | > 64 µg/mL | > 64 µg/mL | > 64 µg/mL | – | 16 µg/mL (≈ 52.1 µM) | – | 16 µg/mL (≈ 52.1 µM) | > 64 µg/mL | > 64 µg/mL | 8 µg/mL (≈ 26 µM) | – | >8 | >128 mg/L | 900 nM | 400 nM | – | Kis (Escherichia coli [16]): 0.8 µM
6 | C/C=C/C=C/C(=O)N[C@@H](CC(=O)N[C@H](C(=O)[C@@H]1C(=O)NC(=O)[C@H]1C)C(C)C)c1ccccc1 | 0.24 µg/mL (≈ 0.529 µM) | 8 µg/mL (≈ 17.6 µM) | > 64 µg/mL | > 64 µg/mL | 4 µg/mL (≈ 8.82 µM) | 0.5 µg/mL (≈ 1.1 µM) | 8 µg/mL (≈ 17.6 µM) | 0.5 µg/mL (≈ 1.1 µM) | 4 µg/mL (≈ 8.82 µM) | 1 µg/mL (≈ 2.2 µM) | 4 µg/mL (≈ 8.82 µM) | 8 µg/mL (≈ 17.6 µM) | 32 | 16 mg/L | – | – | 7.9 nM | Ratio (Escherichia coli [17]): 8; Ratio (Staphylococcus aureus [18]): 8; INH (Escherichia coli [19]): 5 nM
7 | CO[C@H]1/C=C/O[C@@]2(C)Oc3c(C)c(O)c4c(O)c(c(/C=N/N5CCN(C)CC5)c(O)c4c3C2=O)NC(=O)/C(C)=C\C=C\[C@H](C)[C@H](O)[C@@H](C)[C@@H](O)[C@@H](C)[C@H](OC(C)=O)[C@@H]1C [RIFAMPIN] | ≤ 0.03 µg/mL | 0.5 µg/mL (≈ 0.608 µM) | 31 µg/mL (≈ 37.7 µM) | 31 µg/mL (≈ 37.7 µM) | 0.06 µg/mL (≈ 0.0729 µM) | 0.5 µg/mL (≈ 0.608 µM) | 31 µg/mL (≈ 37.7 µM) | 8 µg/mL (≈ 9.72 µM) | ≤ 0.03 µg/mL | ≤ 0.03 µg/mL | – | – | >8 | >64 mg/L | – | – | – | Activity (Escherichia coli [5]): >64 mg/L
8 | CC(C)[C@H](NC(=O)C[C@H](NC(=O)CCCCCCCCCCCCCCCOc1ccc(CN(Cc2ccccc2)C(=O)c2cnc(N)o2)cc1)c1ccccc1)C(=O)[C@@H]1C(=O)NC(=O)[C@H]1C | > 64 µg/mL | > 64 µg/mL | > 64 µg/mL | > 64 µg/mL | – | – | – | – | > 64 µg/mL | > 64 µg/mL | – | – | – | – | 33.7 nM | 28.7 nM | 5.2 nM | Activity (Escherichia coli [20]): inactive; Activity (Escherichia coli [21]): Active
